In ChEMBL document CHEMBL2074545, “Transport of bile acids, sulfated steroids, estradiol 17-beta-D-glucuronide, and leukotriene C4 by human multidrug resistance protein 8 (ABCC11)” (Mol Pharmacol, 2004):

Legend:
[1] = molecular target: ATP-binding cassette sub-family C member 11 (Homo sapiens) (UniProt Q96J66); assay: TP_TRANSPORTER: inhibition of Estradiol-17beta-D-glucuronide uptake by cGMP at a concentration of 10 uM in membrane vesicle from MRP8-expressing LLC-PK1 cells; type: functional, cell membranes; design: scale not given: the % may be the effect or the level left
ATP-binding cassette sub-family C member 11 (Homo sapiens), sequence (Q96J66 whole entry): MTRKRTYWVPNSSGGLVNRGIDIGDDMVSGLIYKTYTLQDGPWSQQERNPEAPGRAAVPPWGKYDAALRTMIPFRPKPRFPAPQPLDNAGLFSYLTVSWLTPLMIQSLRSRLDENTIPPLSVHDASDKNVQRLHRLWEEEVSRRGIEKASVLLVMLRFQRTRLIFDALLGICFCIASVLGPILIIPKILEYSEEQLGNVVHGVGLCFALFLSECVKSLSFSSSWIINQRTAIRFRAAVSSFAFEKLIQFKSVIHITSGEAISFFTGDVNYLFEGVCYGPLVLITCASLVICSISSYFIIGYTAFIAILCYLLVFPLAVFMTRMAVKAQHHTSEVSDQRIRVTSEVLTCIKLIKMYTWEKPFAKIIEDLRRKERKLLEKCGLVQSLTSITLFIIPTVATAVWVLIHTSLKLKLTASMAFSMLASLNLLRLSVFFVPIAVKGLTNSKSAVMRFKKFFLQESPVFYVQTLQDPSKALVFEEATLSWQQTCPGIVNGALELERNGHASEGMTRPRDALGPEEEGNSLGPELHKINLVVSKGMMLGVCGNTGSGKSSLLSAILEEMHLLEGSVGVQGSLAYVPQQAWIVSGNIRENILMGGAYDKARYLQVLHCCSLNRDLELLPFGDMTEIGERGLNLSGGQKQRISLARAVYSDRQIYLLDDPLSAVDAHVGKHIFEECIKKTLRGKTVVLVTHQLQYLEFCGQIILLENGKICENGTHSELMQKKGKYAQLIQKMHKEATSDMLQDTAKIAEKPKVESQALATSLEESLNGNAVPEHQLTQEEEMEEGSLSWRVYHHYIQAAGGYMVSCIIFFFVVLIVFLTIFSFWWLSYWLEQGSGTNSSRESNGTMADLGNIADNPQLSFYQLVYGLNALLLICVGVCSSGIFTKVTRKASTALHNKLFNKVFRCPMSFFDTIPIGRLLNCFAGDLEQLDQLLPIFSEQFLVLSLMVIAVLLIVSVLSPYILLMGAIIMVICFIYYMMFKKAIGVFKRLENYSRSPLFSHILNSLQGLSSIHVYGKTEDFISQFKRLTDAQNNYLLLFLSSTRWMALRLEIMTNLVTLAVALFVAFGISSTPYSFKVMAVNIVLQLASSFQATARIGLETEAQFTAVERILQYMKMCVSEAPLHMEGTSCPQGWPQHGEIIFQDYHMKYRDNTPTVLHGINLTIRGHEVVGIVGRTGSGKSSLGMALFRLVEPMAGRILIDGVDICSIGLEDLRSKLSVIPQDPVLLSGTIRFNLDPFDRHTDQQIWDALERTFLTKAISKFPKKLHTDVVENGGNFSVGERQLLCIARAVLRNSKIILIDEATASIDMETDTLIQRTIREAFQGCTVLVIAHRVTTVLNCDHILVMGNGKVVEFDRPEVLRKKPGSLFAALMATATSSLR
In short: (§1)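 Vesicles (10 µg) from LLC-PK1-MRP8-3 cells incubated 10 min at 37°C with 1 µM [3H]E217βG plus modulator, in 0.25 M sucrose, 10 mM Tris-HCl pH 7.4, 10 mM MgCl2, creatine phosphate/creatine kinase, with 4 mM ATP or 4 mM AMP. Rapid filtration, scintillation counting. ATP-dependent uptake (ATP minus AMP) expressed as % of modulator-free uptake. At least three measurements, each in duplicate.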

[2] = system: CN(Cc1cnc2nc(N)nc(N)c2n1)c1ccc(C(=O)N[C@@H](CCC(=O)O)C(=O)O)cc1; settings: LLC-PK1; Membrane vesicle
[3] = system: C[C@]12CC[C@@H]3c4ccc(O)cc4CC[C@H]3[C@@H]1CC[C@@H]2O[C@@H]1O[C@H](C(=O)O)[C@@H](O)[C@H](O)[C@H]1O; settings: LLC-PK1; Membrane vesicle
[4] = system: C[C@]12CC[C@H](OS(=O)(=O)O)CC1=CC[C@@H]1[C@@H]2CC[C@]2(C)C(=O)CC[C@@H]12; settings: LLC-PK1; Membrane vesicle
[5] = molecular target: ATP-binding cassette sub-family C member 11 (Homo sapiens) (UniProt Q96J66); assay: TP_TRANSPORTER: inhibition of Estradiol-17beta-D-glucuronide uptake by Indomethacin at a concentration of 10 uM in membrane vesicle from MRP8-expressing LLC-PK1 cells; type: functional, cell membranes; design: scale not given: the % may be the effect or the level left; in short: as §1
[6] = molecular target: ATP-binding cassette sub-family C member 11 (Homo sapiens) (UniProt Q96J66); assay: TP_TRANSPORTER: inhibition of Estradiol-17beta-D-glucuronide uptake by Probenecid at a concentration of 10 uM in membrane vesicle from MRP8-expressing LLC-PK1 cells; type: functional, cell membranes; design: scale not given: the % may be the effect or the level left; in short: as §1
[7] = molecular target: ATP-binding cassette sub-family C member 11 (Homo sapiens) (UniProt Q96J66); assay: TP_TRANSPORTER: inhibition of Estradiol-17beta-D-glucuronide uptake by 2,4-dinitrophenyl-S-glutathione at a concentration of 10 uM in membrane vesicle from MRP8-expressing LLC-PK1 cells; type: functional, cell membranes; design: scale not given: the % may be the effect or the level left; in short: as §1
[8] = molecular target: ATP-binding cassette sub-family C member 11 (Homo sapiens) (UniProt Q96J66); assay: TP_TRANSPORTER: inhibition of Estradiol-17beta-D-glucuronide uptake by Glycolithocholate at a concentration of 10 uM in membrane vesicle from MRP8-expressing LLC-PK1 cells; type: functional, cell membranes; design: scale not given: the % may be the effect or the level left; in short: as §1
[9] = molecular target: ATP-binding cassette sub-family C member 11 (Homo sapiens) (UniProt Q96J66); assay: TP_TRANSPORTER: inhibition of Estradiol-17beta-D-glucuronide uptake by MK-571 at a concentration of 10 uM in membrane vesicle from MRP8-expressing LLC-PK1 cells; type: functional, cell membranes; design: scale not given: the % may be the effect or the level left; in short: as §1
[10] = molecular target: ATP-binding cassette sub-family C member 11 (Homo sapiens) (UniProt Q96J66); assay: TP_TRANSPORTER: inhibition of Estradiol-17beta-D-glucuronide uptake by Glycocholate at a concentration of 10 uM in membrane vesicle from MRP8-expressing LLC-PK1 cells; type: functional, cell membranes; design: scale not given: the % may be the effect or the level left; in short: as §1
[11] = molecular target: ATP-binding cassette sub-family C member 11 (Homo sapiens) (UniProt Q96J66); assay: TP_TRANSPORTER: inhibition of Estradiol-17beta-D-glucuronide uptake by Dehydroepiandrosterone-3-sulfate at a concentration of 10 uM in membrane vesicle from MRP8-expressing LLC-PK1 cells; type: functional, cell membranes; design: scale not given: the % may be the effect or the level left; in short: as §1
[12] = molecular target: ATP-binding cassette sub-family C member 11 (Homo sapiens) (UniProt Q96J66); assay: TP_TRANSPORTER: inhibition of Estradiol-17beta-D-glucuronide uptake by Sildenifil at a concentration of 10 uM in membrane vesicle from MRP8-expressing LLC-PK1 cells; type: functional, cell membranes; design: scale not given: the % may be the effect or the level left; in short: as §1
[13] = molecular target: ATP-binding cassette sub-family C member 11 (Homo sapiens) (UniProt Q96J66); assay: TP_TRANSPORTER: inhibition of Estradiol-17beta-D-glucuronide uptake by Leukotrien C4 at a concentration of 1 uM in membrane vesicle from MRP8-expressing LLC-PK1 cells; type: functional, cell membranes; design: scale not given: the % may be the effect or the level left; in short: as §1

ATP-binding cassette sub-family C member 11 (Homo sapiens), Q96J66, sequence (Q96J66 whole entry): as above

Compound: Nc1nc2c(ncn2[C@@H]2O[C@@H]3COP(=O)(O)O[C@H]3[C@H]2O)c(=O)[nH]1
- Activity [1]: 73%

Compound: ATP-binding cassette sub-family C member 11 (Homo sapiens), Q96J66
- Km [2]: 957 µM
- Km [3]: 62.9 µM
- Km [4]: 13 µM

Compound: COc1ccc2c(c1)c(CC(=O)O)c(C)n2C(=O)c1ccc(Cl)cc1
- Activity [5]: 64%

Compound: CCCN(CCC)S(=O)(=O)c1ccc(C(=O)O)cc1
- Activity [6]: 76%

Compound: N[C@@H](CCC(=O)N[C@H](CSc1ccc([N+](=O)[O-])cc1[N+](=O)[O-])C(=O)NCC(=O)O)C(=O)O
- Activity [7]: 17%

Compound: C[C@H](CCC(=O)NCC(=O)O)[C@H]1CC[C@H]2[C@@H]3CC[C@@H]4C[C@H](O)CC[C@]4(C)[C@H]3CC[C@]12C
- Activity [8]: 16%

Compound: CN(C)C(=O)CCSC(SCCC(=O)O)c1cccc(/C=C/c2ccc3ccc(Cl)cc3n2)c1 (stereo not drawn)
- Activity [9]: 25%

Compound: C[C@H](CCC(=O)NCC(=O)O)[C@H]1CC[C@H]2[C@@H]3[C@H](O)C[C@@H]4C[C@H](O)CC[C@]4(C)[C@H]3C[C@H](O)[C@]12C
- Activity [10]: 62%

Compound: C[C@]12CC[C@H](OS(=O)(=O)O)CC1=CC[C@@H]1[C@@H]2CC[C@]2(C)C(=O)CC[C@@H]12
- Activity [11]: 196%

Compound: CCCc1nn(C)c2c(=O)[nH]c(-c3cc(S(=O)(=O)N4CCN(C)CC4)ccc3OCC)nc12
- Activity [12]: 79%

Compound: CCCCC/C=C\C\C=C/C=C/C=C/[C@@H](SC[C@@H](NC(=O)CC[C@H](N)C(=O)O)C(=O)NCC(=O)O)[C@@H](O)CCCC(=O)O
- Activity [13]: 72%
